Measured values: ChEMBL document CHEMBL5712911, “A homogeneous bioluminescent immunoassay to probe cellular signaling pathway regulation” (Commun Biol, 2020)
Calls of active or inactive are those of the source. No cut-off for these calls is given here.

Columns and labels:
[1] = molecular target: T1, Catenin beta-1 (Homo sapiens) (UniProt P35222); assay: Induction of beta-catenin degradation in Wnt3a-stimulated HEK293 cells by NanoBiT cell-based immunoassay
T1 sequence (whole entry): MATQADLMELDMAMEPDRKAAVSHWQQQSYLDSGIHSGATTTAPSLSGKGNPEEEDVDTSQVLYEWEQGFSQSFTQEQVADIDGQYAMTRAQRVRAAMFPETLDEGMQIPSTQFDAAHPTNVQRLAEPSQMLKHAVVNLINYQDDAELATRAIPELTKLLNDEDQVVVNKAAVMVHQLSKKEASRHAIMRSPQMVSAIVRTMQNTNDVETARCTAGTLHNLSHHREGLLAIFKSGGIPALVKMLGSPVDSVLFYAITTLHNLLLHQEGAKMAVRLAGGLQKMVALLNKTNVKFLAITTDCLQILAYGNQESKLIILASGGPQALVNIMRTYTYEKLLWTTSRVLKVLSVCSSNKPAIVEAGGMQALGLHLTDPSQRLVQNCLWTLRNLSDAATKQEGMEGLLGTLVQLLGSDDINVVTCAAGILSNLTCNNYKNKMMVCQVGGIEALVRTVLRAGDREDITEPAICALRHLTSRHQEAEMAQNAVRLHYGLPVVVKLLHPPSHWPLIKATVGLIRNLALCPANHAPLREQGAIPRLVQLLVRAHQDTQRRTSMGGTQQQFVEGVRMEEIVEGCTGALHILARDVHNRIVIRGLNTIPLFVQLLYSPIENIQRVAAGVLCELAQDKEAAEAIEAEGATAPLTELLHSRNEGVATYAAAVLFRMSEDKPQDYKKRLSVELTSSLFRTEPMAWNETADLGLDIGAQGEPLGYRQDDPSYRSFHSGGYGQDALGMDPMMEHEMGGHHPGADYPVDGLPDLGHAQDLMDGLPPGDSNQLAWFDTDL

MCF7 [2] = assay: Inhibition of IKK in human MCF7 cells assessed as reduction in TNFalpha-induced IkappaBalpha phosphorylation at serine 32 residue at 10 uM preincubated for 1 hr followed by TNFalpha-stimulation and measured after 10 mins by NanoBiT cell-based immunoassay; conditions: time 70.0 min
MCF7 [3] = assay: Inhibition of IKK in human MCF7 cells assessed as reduction in TNFalpha-induced total IkappaBalpha expression at 10 uM preincubated for 1 hr followed by TNFalpha-stimulation and measured after 10 mins by NanoBiT cell-based immunoassay; conditions: time 70.0 min
MCF7 [4] = assay: Inhibition of IKK in human MCF7 cells assessed as reduction in TNFalpha-induced p65 phosphorylation at serine 536 residue at 10 uM preincubated for 1 hr followed by TNFalpha-stimulation and measured after 10 mins by NanoBiT cell-based immunoassay; conditions: time 70.0 min
MCF7 [5] = assay: Inhibition of IKK in human MCF7 cells assessed as effect on TNFalpha-induced p65 expression at 10 uM preincubated for 1 hr followed by TNFalpha-stimulation and measured after 10 mins by NanoBiT cell-based immunoassay; conditions: time 70.0 min
MCF7 [6] = assay: Inhibition of IKK in human MCF7 cells assessed as reduction in TNFalpha-induced IkappaBalpha degradation preincubated for 1 hr followed by TNFalpha-stimulation and measured after 30 mins by NanoBiT cell-based immunoassay; conditions: time 1.5 hrs
How it was run: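 MCF-7 cells (50,000/well, seeded overnight) were preincubated 1 h with graded inhibitor concentrations, then stimulated with TNFα (50 ng per ml, 30 min). Digitonin lysis was followed by NanoBiT total IκBα immunoassay: a rabbit/mouse primary pair plus SmBiT/LgBiT-labelled secondaries for 90 min at 23 °C, then Nano-Glo substrate and luminescence read. IC50 was taken from the dose–response.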

HeLa [7] = assay: Inhibition of IKK in human HeLa cells assessed as reduction in TNFalpha-induced IkappaBalpha phosphorylation at serine 32 residue preincubated for 1 hr followed by TNFalpha-stimulation and measured after 10 mins by NanoBiT cell-based immunoassay; conditions: time 70.0 min
Ramos [8] = assay: Inhibition of IKK in human Ramos cells assessed as reduction in TNFalpha-induced IkappaBalpha phosphorylation at serine 32 residue preincubated for 1 hr followed by TNFalpha-stimulation and measured after 10 mins by NanoBiT cell-based immunoassay; conditions: time 70.0 min
[9] = test system: Primary mammary epithelial cell; assay: Inhibition of IKK in human primary mammary epithelial cells assessed as reduction in TNFalpha-induced IkappaBalpha phosphorylation at serine 32 residue preincubated for 1 hr followed by TNFalpha-stimulation and measured after 10 mins by NanoBiT cell-based immunoassay; conditions: time 70.0 min
HeLa [10] = assay: Inhibition of IKK in human HeLa cells assessed as reduction in IL-1beta-induced IkappaBalpha phosphorylation at serine 32 residue preincubated for 1 hr followed by IL-1beta-stimulation and measured after 10 mins by NanoBiT cell-based immunoassay; conditions: time 70.0 min
Ramos [11] = assay: Inhibition of IKK in human Ramos cells assessed as reduction in IL-1beta-induced IkappaBalpha phosphorylation at serine 32 residue preincubated for 1 hr followed by IL-1beta-stimulation and measured after 10 mins by NanoBiT cell-based immunoassay; conditions: time 70.0 min
[12] = test system: Primary mammary epithelial cell; assay: Inhibition of IKK in human primary mammary epithelial cells assessed as reduction in IL-1beta-induced IkappaBalpha phosphorylation at serine 32 residue preincubated for 1 hr followed by IL-1beta-stimulation and measured after 10 mins by NanoBiT cell-based immunoassay; conditions: time 70.0 min
MCF7 [13] = assay: Inhibition of IKK in human MCF7 cells assessed as reduction in IL-1beta-induced IkappaBalpha phosphorylation at serine 32 residue preincubated for 1 hr followed by IL-1beta-stimulation and measured after 10 mins by NanoBiT cell-based immunoassay; conditions: dose 10.0 µM, time 70.0 min
MCF7 [14] = assay: Inhibition of IKK in human MCF7 cells assessed as reduction in IL-1beta-induced p65 phosphorylation at serine 536 residue preincubated for 1 hr followed by IL-1beta-stimulation and measured after 10 mins by NanoBiT cell-based immunoassay; conditions: time 70.0 min
MCF7 [15] = assay: Inhibition of PI3K in human MCF7 cells assessed as reduction in insulin-induced AKT S473 phosphorylation at 20 uM preincubated for 1 hr followed by insulin stimulation and measured after 10 mins by NanoBiT cell-based immunoassay; conditions: time 70.0 min
How it was run: (§1)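 MCF-7 cells, 50,000/well, were held overnight without serum. They were pretreated 1 h with 20 µM inhibitor, then given insulin (1 µM, 10 min). After 20 min digitonin lysis with protease/phosphatase inhibitors, AKT S473 phosphorylation (20) or total AKT (1) was read by NanoBiT immunoassay (antibody mix 90 min, 23 °C; Nano-Glo luminescence). Means ± S.E.M., n = 3 technical replicates.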

[16] = Effect on total AKT expression in human MCF7 cells at 20 uM measured after 1 hr by NanoBiT cell-based immunoassay; type: toxicity; conditions: mcf7, 1 h; how it was run: as §1
MCF7 [17] = assay: Inhibition of PI3K in human MCF7 cells assessed as reduction in insulin-induced AKT S473 phosphorylation preincubated for 1 hr followed by insulin stimulation and measured after 10 mins by NanoBiT cell-based immunoassay; conditions: time 70.0 min
How it was run: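 For this dose–response, serum-starved MCF-7 cells (50,000/well, overnight without serum) were pretreated 1 h with a concentration series of inhibitor, then stimulated with insulin (1 µM, 10 min). p-AKT S473 was measured by NanoBiT immunoassay: digitonin lysis 20 min, primary pair plus NanoBiT secondaries 90 min at 23 °C, Nano-Glo luminescence. IC50 was derived from the titration.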

MCF7 [18] = assay: Inhibition of PI3K in human MCF7 cells assessed as reduction in IGF1-induced AKT S473 phosphorylation preincubated for 1 hr followed by IGF1 stimulation and measured after 10 mins by NanoBiT cell-based immunoassay; conditions: time 70.0 min
MCF7 [19] = assay: Inhibition of PI3K in human MCF7 cells assessed as reduction in insulin-induced AKT T308 phosphorylation preincubated for 1 hr followed by insulin stimulation and measured after 10 mins by NanoBiT cell-based immunoassay; conditions: time 70.0 min
[20] = Effect on total STAT3 expression in human A-431 cells at 1 uM measured after 1 hr by NanoBiT cell-based immunoassay; type: toxicity; conditions: a-431, 1 h
How it was run: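 A431 cells, 50,000/well, were kept overnight in serum-free medium. […] Total STAT3 was measured by NanoBiT immunoassay after 20 min digitonin lysis (antibody mix 90 min, 23 °C; Nano-Glo luminescence). Means ± S.E.M., n = 3 technical replicates.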

With `O=C1Nc2ccccc2C12OCC1(CO2)COC2(OC1)C(=O)Nc1ccccc12` (stereo not given) the Activity [1] was “Active”.

In the case of `O=C(c1ccc(Nc2nccc(-c3cc4ccccc4s3)n2)cc1)N1CCC(N2CCCC2)CC1`, the inhibition (MCF7 [2]) is reported as “Active”, the inhibition (MCF7 [3]) is reported as “Active” and the inhibition (MCF7 [4]) is reported as “Active”. For the same compound, the inhibition (MCF7 [5]) was “inactive”, the inhibition (MCF7 [6]) was “Dose-Dependent Effect” and the inhibition (HeLa [7]) was “Active”. For the same compound, the inhibition (Ramos [8]) was “Active”, the inhibition [9] was “Active” and the inhibition (HeLa [10]) was “Active”. For the same compound, the inhibition (Ramos [11]) was “Active”, the inhibition [12] was “Active” and the inhibition (MCF7 [13]) was “Active”. For the same compound, the inhibition (MCF7 [14]) was “Active”.

For `O=c1cc(N2CCOCC2)oc2c(-c3ccccc3)cccc12` [LY-294002], the inhibition (MCF7 [15]) was “Active”, the Activity [16] was “Non-Toxic” and the inhibition (MCF7 [17]) was “Dose-Dependent Effect”. For the same compound, the inhibition (MCF7 [18]) was “Active” and the inhibition (MCF7 [19]) was “Active”.

For `N#CC[C@H](C1CCCC1)n1cc(-c2ncnc3[nH]ccc23)cn1` [RUXOLITINIB], the Activity [20] was “Non-Toxic”.
